Reference: ChEMBL document CHEMBL1142417, “Studies on quinones. Part 43: Synthesis and cytotoxic evaluation of polyoxyethylene-containing 1,4-naphthoquinones” (Bioorg Med Chem, 2008)

Experiments:
AGS = test: Antitumor against human AGS cells after 72 hrs by MTT assay; assay type: functional, cell-based
Method in brief: (§1)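 Cells seeded at 50,000 cells/mL and treated one day later for 3 days with compound at 0 up to 100 µM, with DMSO at 1% final. Untreated cells served as controls. Growth was read by MTT reduction, in sextuplicate. IC50 is the concentration giving 50% growth reduction. Media: AGS in Ham F-12; MRC-5, SK-MES-1 and J82 in MEM; all with 10% FBS at 37 °C and 5% CO2.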

HL-60 = test: Antitumor against human HL60 cells after 72 hrs by MTT assay; assay type: functional, cell-based; conditions: HL-60, 72 h
Method in brief: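 HL-60 leukemia cells kept in RPMI with 1 mM pyruvate and 10% heat-inactivated FBS at 37 °C and 5% CO2. They were plated at 50,000 cells/mL and exposed from day 1 for 3 days to compound at 0 up to 100 µM, with DMSO at 1% final. Untreated cells served as controls. Readout was MTT reduction in sextuplicate. IC50 is 50% growth reduction.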

J82 = test: Antitumor against human J82 cells after 72 hrs by MTT assay; assay type: functional, cell-based; conditions: J82, 72 h; method in brief: as §1
MRC5 = test: Cytotoxicity against human MRC5 cells after 72 hrs by MTT assay; assay type: cell-based; conditions: MRC5, 72 h; method in brief: as §1
SK-MES-1 = test: Antitumor against human SK-MES1 cells after 72 hrs by MTT assay; assay type: functional, cell-based; conditions: SK-MES-1, 72 h; method in brief: as §1

Row | Compound | IC50 (AGS) [µM] | IC50 (HL-60) [µM] | IC50 (SK-MES-1) [µM] | IC50 (J82) [µM] | IC50 (MRC5) [µM]
1 | O=C1C(Cl)=C(OCCOCCOCCOCCOC2=C(Cl)C(=O)c3ccccc3C2=O)C(=O)c2ccccc21 | 54.8 | 89.5 | 12.2 | 33.9 | 55.8
2 | COC1=C(Cl)C(=O)c2ccccc2C1=O | 9.1 | 1.8 | 11.5 | 10.1 | 3.5
3 | O=C1C2=C(OCCOCCOCCO2)C(=O)c2ccccc21 | 17.5 | 2.6 | 7.9 | 19.8 | 10.1
4 | O=C1C2=C(OCCOCCO2)C(=O)c2ccccc21 | 63.2 | 21.4 | 16.4 | 39.6 | 95.2
5 | O=C1C2=C(OCCO2)C(=O)c2ccccc21 | 19.5 | 20.1 | 8.3 | 22.3 | 22.9

More lines, in order of falling IC50 (AGS), values ahead:

Row | IC50 (AGS) [µM] | IC50 (HL-60) [µM] | IC50 (SK-MES-1) [µM] | Compound | IC50 (J82) [µM] | IC50 (MRC5) [µM]
6 | 11 | 1.9 | 16.1 | O=C1C(Cl)=C(OCCOCCOC2=C(Cl)C(=O)c3ccccc3C2=O)C(=O)c2ccccc21 | 26.6 | 7.3
7 | 9.9 | 1.7 | 16.7 | COCCOC1=C(Cl)C(=O)c2ccccc2C1=O | 19.4 | 3.5
8 | 9.1 | 8.9 | 5.3 | COC1=C(OC)C(=O)c2ccccc2C1=O | 16.1 | 7.2
9 | 5.2 | 1.3 | 7.1 | O=C1C(Cl)=C(OCCOCCOCCOC2=C(Cl)C(=O)c3ccccc3C2=O)C(=O)c2ccccc21 | 8.6 | 4
10 | 0.36 | 0.8 | 2.5 | COc1cc([C@@H]2c3cc4c(cc3[C@@H](O[C@@H]3O[C@@H]5CO[C@@H](C)O[C@H]5[C@H](O)[C@H]3O)[C@H]3COC(=O)[C@H]23)OCO4)cc(OC)c1O [ETOPOSIDE] | 2.8 | 3.9
